A word on the CC50: it is the concentration giving 50% cytotoxicity. By EC50 is commonly meant the concentration giving half of the maximal effect. Usually bioavailability stands for dose-corrected exposure relative to a reference, in per cent.

This is an account of results in ChEMBL document CHEMBL4613269, “2-((4-Arylpiperazin-1-yl)methyl)benzonitrile Derivatives as Orally Available Inhibitors of Hepatitis C Virus with a Novel Mechanism of Action” (J Med Chem, 2020).

The nature of series [1]: Selectivity index, ratio of CC50 for cytotoxicity in human Huh7.5 cells assessed as reduction in cell viability incubated for 96 hrs by MTT assay to EC50 for antiviral activity against HCV J6/JFH/JC1 infected in human Huh7.5 cells incubated for 72 hrs by In-Cell Western assay. It counts as toxicity, cell-based. Conditions: read-out: Ratio CC50/EC50. The essentials:
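HCVcc (MOI=0.1) infected Huh7.5 cells co-treated with eight-step 1:5 serial dilutions, triplicate wells. After 72 h, fixed, permeabilized, and stained for HCV Core and GAPDH with IR-dye secondaries. Core normalized to GAPDH. CC50 came from MTT at 96 h in uninfected Huh7.5 cells. EC50/CC50 were derived by Reed & Muench, mean ± SD of three independent experiments.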
In general terms: Formazan colour is commonly taken as a measure of viable cells.

Series [2] in a line: Cytotoxicity in human Huh7.5 cells assessed as reduction in cell viability incubated for 96 hrs by MTT assay. Type of series: cell-based. The method, boiled down: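 Huh7.5 cells seeded 24 h before compound addition. Viability read by MTT at 96 h. Eight-step 1:5 serial dilutions in triplicate; CC50 by Reed & Muench; three independent experiments.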
The subject of series [3] is Hepatitis C virus. Kind of series: Antiviral activity against HCV J6/JFH/JC1 infected in human Huh7.5 cells incubated for 72 hrs by In-Cell Western assay. Type of series: functional, organism-based, Hepacivirus hominis. The conditions noted are these: J6/JFH/JC1, Huh7.5, 72 h. The essentials: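 Huh7.5 cells infected with HCVcc (MOI 0.1) and treated with compound at the same time for 72 h. Cells fixed with PFA, permeabilized, then stained for HCV Core and GAPDH with IR-dye secondaries. Core signal normalized to GAPDH. Eight-step 1:5 dilutions in triplicate; EC50 by Reed & Muench; mean of three experiments.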

For series [4], the system named is Hepatitis C virus. Description: Antiviral activity against HCV expressing NS5B S282T mutant by qRT-PCR analysis based by Reed-Muench method. It counts as functional, organism-based, Hepacivirus hominis. The method, boiled down:
(§1)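 Huh7.5 cells seeded at 3×10^4/cm², infected 24 h later with wild-type or mutant HCV stock while compound or solvent was added at the same time. Intracellular HCV RNA measured by qRT-PCR at 72 h, normalised to GAPDH, 2^-ΔCT method. EC50 by Reed & Muench from eight-step 1:5 serial dilutions, triplicate wells.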
(In general: Real-time PCR tracks product formation cycle by cycle.)

A short description of series [5]: Selectivity index, ratio of CC50 for cytotoxicity in human Huh7.5 cells assessed as reduction in cell viability incubated for 96 hrs by MTT assay to EC50 antiviral activity against HCV J6/JFH/JC1 infected in human Huh7.5 cells assessed as reduction in viral RNA levels incubated for 72 hrs by qRT-PCR analysis. Type of series: toxicity, cell-based. The conditions noted are these: read-out: Ratio CC50/EC50. The essentials:
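Selectivity index = CC50/EC50. CC50: Huh7.5 cells seeded at 3×10^4/cm², medium with compound added at 24 h, MTT read at 96 h. EC50: HCVcc-infected Huh7.5 cells treated for 72 h, HCV RNA by qRT-PCR normalised to GAPDH. Serial 1:5 dilutions in eight steps, Reed & Muench calculation, means ± SD of three independent experiments.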

The subject of series [6] is Hepatitis C virus. Description: Antiviral activity against HCV J6/JFH/JC1 infected in human Huh7.5 cells assessed as reduction in viral RNA levels incubated for 72 hrs by qRT-PCR analysis. It counts as functional, organism-based, Hepacivirus hominis. Conditions: for EC50: J6/JFH/JC1, Huh7.5, 72 h. The method, boiled down:
(§2)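 Huh7.5 cells seeded 24 h, then infected with wild-type (or mutant) HCV with compound added at the same time. Incubated 72 h. Intracellular HCV RNA measured by qRT-PCR, 2^-ΔCt method, normalized to GAPDH. Eight-step 1:5 serial dilutions in triplicate; EC50 by Reed & Muench; three independent experiments.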

In series [7] the test system is Hepatitis C virus. Description: Antiviral activity against wild type HCV by qRT-PCR analysis based by Reed-Muench method. It counts as functional, organism-based, Hepacivirus hominis. The method, boiled down: as §2
A short description of series [8]: Cytotoxicity in African green monkey Vero E6 cells assessed as reduction in cell viability. Type of series: cell-based, Vero C1008. Conditions: chlorocebus sabaeus.
Series [9] is described as follows: Selectivity index, ratio of CC50 for cytotoxicity in African green monkey Vero E6 cells to EC50 for Antiviral activity against Zika virus infected in Vero E6 cells. It counts as toxicity, cell-based, Vero C1008. The conditions noted are these: read-out: Ratio CC50/EC50.
The test system of series [10] is Hepatitis C virus. Kind of series: Antiviral activity against HCV GS4.3 infected in human Huh7.5 cells assessed as reduction in viral replication at 0.3125 to 5 uM simultaneously treated with viral infection for 4 hrs and measured after 72 hrs by In-Cell Western assay. It counts as functional, organism-based. The conditions noted are these: Hepacivirus hominis. The essentials:
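Huh7.5 cells infected with HCV while incubated with compound, either for 4 h across a concentration series or at 1.0 µM for varied times down to 15 min. Supernatant then replaced with fresh medium. Intracellular Core protein measured by In-Cell Western at 72 h.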

The subject of series [11] is Hepatitis C virus. Kind of series: Antiviral activity against HCV GS4.3 infected in human Huh7.5 cells assessed as reduction in viral NS3 protein levels at 1 uM incubated for 72 hrs by Western blot assay. Type of series: functional, organism-based. The conditions noted are these: Hepacivirus hominis. A general note: A western blot detects proteins with antibodies after separation by electrophoresis.

In series [12] the test system is Hepatitis C virus. Kind of series: Antiviral activity against HCV expressing NS3 A156T mutant by qRT-PCR analysis based by Reed-Muench method. Type of series: functional, organism-based, Hepacivirus hominis. The method, boiled down: as §1
Series [13] relates to Hepatitis C virus. Kind of series: Antiviral activity against HCV genotype 1b pseudoparticle infected in human Huh7.5 cells assessed as reduction in viral replication at 10 uM. Type of series: functional, organism-based. Conditions: Hepacivirus hominis, subtype 1b. The essentials:
(§3)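 Genotype 1b or 2a HCV pseudoparticles made by co-transfecting HEK 293T cells with envelope and luciferase-reporter HIV plasmids; input standardized by luciferase. Huh7.5 cells co-incubated with compound and HCVpp for 4 h at 37°C, washed, then luciferase read at 72 h.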

Series [14] has as its system Hepatitis C virus. Description: Antiviral activity against HCV genotype 2a pseudoparticle infected in human Huh7.5 cells assessed as reduction in viral replication at 10 uM. The conditions noted are these: Hepacivirus hominis, subtype 2a. It counts as functional, organism-based. The method, boiled down: as §3
The next series deals with Influenza A virus. Kind of series: Antiviral activity against influenza A virus H3N2/95-359 infected in MDCK cells assessed as reduction in virus-induced cytopathic effect incubated for 48 hrs by Reed-Muench method. It counts as functional, organism-based. Conditions: H3N2/95-359, MDCK.
Series [15] can be described thus: Cytotoxicity in MDCK cells assessed as reduction in cell viability. Type of series: cell-based, Canis lupus familiaris. Conditions: dog.
Series [16] is described as follows: Selectivity index, ratio of CC50 for cytotoxicity in MDCK cells to EC50 for Antiviral activity against influenza A virus H3N2/95-359 infected in MDCK cells. The conditions noted are these: dog, read-out: Ratio CC50/EC50. Type of series: toxicity, cell-based.
The subject of series [17] is Hepatitis C virus. Description: Antiviral activity against HCV expressing NS3 D168V mutant by qRT-PCR analysis based by Reed-Muench method. It counts as functional, organism-based, Hepacivirus hominis. The essentials:
as §1

A short description of series [18]: Oral bioavailability in Sprague-Dawley rat 15 mg/kg measured after 0.25 to 72 hrs by LC-MS/MS analysis. Type of series: ADME, organism-based. The conditions noted are these: in vivo.
Series [19] concerns Hepatitis C virus. Kind of series: Antiviral activity against HCV genotype 1b pseudoparticle infected in human Huh7.5 cells assessed as reduction in viral replication at 2 to 4 uM. Type of series: functional, organism-based. The conditions noted are these: Hepacivirus hominis, subtype 1b. The essentials: as §3
Series [20] deals with Hepatitis C virus. Kind of series: Antiviral activity against HCV genotype 2a pseudoparticle infected in human Huh7.5 cells assessed as reduction in viral replication at 2 to 4 uM. The conditions noted are these: Hepacivirus hominis, subtype 2a. Type of series: functional, organism-based. The method, boiled down:
as §3

The nature of series [21]: Selectivity index, ratio of CC50 for cytotoxicity in African green monkey Vero cells to EC50 for Antiviral activity against Coxsackievirus B3 infected in Vero cells. Type of series: toxicity, cell-based. Conditions: read-out: Ratio CC50/EC50.
The nature of series [22]: Cytotoxicity in African green monkey Vero cells assessed as reduction in cell viability. Type of series: cell-based. Conditions: chlorocebus sabaeus.
A further series concerns Coxsackievirus B3. Kind of series: Antiviral activity against Coxsackievirus B3 infected in Vero cells assessed as reduction in virus-induced cytopathic effect incubated for 48 hrs by Reed-Muench method. It counts as functional, organism-based. Conditions: Enterovirus B.

Structures are written as SMILES. Calls of active or inactive are those of the source. The rule behind the calls is not given here. Some results are limits rather than exact numbers.

As for `CC(C)OC(=O)[C@H](C)N[P@](=O)(OC[C@H]1O[C@@H](n2ccc(=O)[nH]c2=O)[C@](C)(F)[C@@H]1O)Oc1ccccc1` [SOFOSBUVIR], the results for the selectivity ratio in series [1] and in [5] were > 1920 and > 4350, respectively. Also, in series [2], the half-maximal cytotoxic concentration (CC50) at 96 h is > 200000 nM. Also, the EC50 in the series on Hepatitis C virus [3] came out at 104 nM; with Hepatitis C virus [4] it was 148 nM; in the series on Hepatitis C virus [6], 46 nM; in the series with Hepatitis C virus [7], 29.4 nM.
`CN(C)CCN(C)c1ccc(C#N)c(CN2CCN(c3ccc(Br)cc3)CC2)c1`: the selectivity ratio in [1] amounted to 128; in [5], 503. In addition, the CC50 at 96 h in series [2] lay in the range of 13300 to 15600 nM. For the same compound, the EC50 in the series on Hepatitis C virus [3] was determined as 104 nM; in the series on Hepatitis C virus [6], 31 nM. For the same compound, the Activity result with Hepatitis C virus [6] (Hepacivirus hominis) was “Dose-dependent effect”.
Take `NC(=O)c1ncn([C@@H]2O[C@H](CO)[C@@H](O)[C@H]2O)n1` [RIBAVIRIN]: in series [8], the CC50 was > 200000 nM. Further, the selectivity ratio in [9] was > 6.
`CCC[C@H](NC(=O)[C@@H]1[C@H]2CCC[C@H]2CN1C(=O)[C@@H](NC(=O)[C@@H](NC(=O)c1cnccn1)C1CCCCC1)C(C)(C)C)C(=O)C(=O)NC1CC1` [TELAPREVIR]: the outcome in the series on Hepatitis C virus [10], in the series with Hepatitis C virus [13] and in the series with Hepatitis C virus [14] was inactive. Besides, the selectivity ratio in series [1] came out at 377. In series [2], the 50% cytotoxic concentration (CC50) at 96 h was determined as 55000 nM. The outcome in the series on Hepatitis C virus [11] was Active. Also, the EC50 in the series with Hepatitis C virus [12] was 1210 nM; in the series with Hepatitis C virus [3], 146 nM; in the series with Hepatitis C virus [7], 7.8 nM.
As to `CCOC(=O)C1=C[C@@H](OC(CC)CC)[C@H](NC(C)=O)[C@@H](N)C1` [OSELTAMIVIR], in the series with Influenza A virus, the EC50 was 2140 nM. In series [15], the CC50 is > 640000 nM. Besides, the selectivity ratio in series [16] was > 299.
Turning to `COc1ccc2c(O[C@@H]3C[C@H]4C(=O)N[C@]5(C(=O)NS(=O)(=O)C6CC6)C[C@H]5/C=C/CCCCN(C)C(=O)[C@@H]4C3)cc(-c3nc(C(C)C)cs3)nc2c1C`, the results for the EC50 with Hepatitis C virus [17] and in the series with Hepatitis C virus [7] were > 1000 nM and 9.2 nM, respectively.
For the compound `Cc1ccc(NCc2cc(N3CCN(C)CC3)ccc2C#N)cc1`, in series [2], the CC50 at 96 h came out at 37400 nM. For the same compound, the EC50 in the series on Hepatitis C virus [6] was determined as 1620 nM. Moreover, the bioavailability in [18] was < 5%.
Turning to `Cc1nc(Nc2ncc(C(=O)Nc3c(C)cccc3Cl)s2)cc(N2CCN(CCO)CC2)n1`, the outcome with Hepatitis C virus [19] and in the series on Hepatitis C virus [20] was Active.
With `CN(C)CCN(C)c1ccc(C#N)c(CN(C)c2ccc(Cl)cc2)c1`, in series [1], the selectivity ratio turned out to be 30.6. Moreover, in series [2], the CC50 at 96 h is 15500 nM. Besides, the EC50 with Hepatitis C virus [3] turned out to be 506 nM; in the series with Hepatitis C virus [6] it was 180 nM. The bioavailability in [18] was < 5%.
For the compound `Cc1cc(CCCOc2c(C)cc(-c3noc(C(F)(F)F)n3)cc2C)on1` [PLECONARIL], the selectivity ratio in series [21] is > 525. Further, the CC50 in series [22] was > 1050 nM. For the same compound, the EC50 in the series with Coxsackievirus B3 amounted to 2 nM.
For `Cc1ccc(NCc2cc(N3CCCCC3)ccc2C#N)cc1`, in series [2], the CC50 at 96 h stood at 11400 nM. The EC50 in the series on Hepatitis C virus [6] was > 7410 nM.
As for `Cc1ccc(NCc2cc(N3CCNCC3)ccc2C#N)cc1`, in [2], the half-maximal cytotoxic concentration (CC50) at 96 h worked out at 18800 nM. In addition, the EC50 in the series on Hepatitis C virus [6] turned out to be 1680 nM.
